Screening results (PubChem)
Apaf-1 inh = inhibitors of human Apaf-1 apoptosome, primary screen, biochemical, DEVD-Rh110 fluorescence, uHTS; inhibition, % at 20 µM; Apoptotic protease-activating factor 1 (Homo sapiens), O14727; reconstituted apoptosome caspase-3 activity; actives 0.71% (n = 330,000); AID 489030, 2010; active means inhibition of at least 40% at 20 µM
Target sequence (O14727 whole entry, looked up): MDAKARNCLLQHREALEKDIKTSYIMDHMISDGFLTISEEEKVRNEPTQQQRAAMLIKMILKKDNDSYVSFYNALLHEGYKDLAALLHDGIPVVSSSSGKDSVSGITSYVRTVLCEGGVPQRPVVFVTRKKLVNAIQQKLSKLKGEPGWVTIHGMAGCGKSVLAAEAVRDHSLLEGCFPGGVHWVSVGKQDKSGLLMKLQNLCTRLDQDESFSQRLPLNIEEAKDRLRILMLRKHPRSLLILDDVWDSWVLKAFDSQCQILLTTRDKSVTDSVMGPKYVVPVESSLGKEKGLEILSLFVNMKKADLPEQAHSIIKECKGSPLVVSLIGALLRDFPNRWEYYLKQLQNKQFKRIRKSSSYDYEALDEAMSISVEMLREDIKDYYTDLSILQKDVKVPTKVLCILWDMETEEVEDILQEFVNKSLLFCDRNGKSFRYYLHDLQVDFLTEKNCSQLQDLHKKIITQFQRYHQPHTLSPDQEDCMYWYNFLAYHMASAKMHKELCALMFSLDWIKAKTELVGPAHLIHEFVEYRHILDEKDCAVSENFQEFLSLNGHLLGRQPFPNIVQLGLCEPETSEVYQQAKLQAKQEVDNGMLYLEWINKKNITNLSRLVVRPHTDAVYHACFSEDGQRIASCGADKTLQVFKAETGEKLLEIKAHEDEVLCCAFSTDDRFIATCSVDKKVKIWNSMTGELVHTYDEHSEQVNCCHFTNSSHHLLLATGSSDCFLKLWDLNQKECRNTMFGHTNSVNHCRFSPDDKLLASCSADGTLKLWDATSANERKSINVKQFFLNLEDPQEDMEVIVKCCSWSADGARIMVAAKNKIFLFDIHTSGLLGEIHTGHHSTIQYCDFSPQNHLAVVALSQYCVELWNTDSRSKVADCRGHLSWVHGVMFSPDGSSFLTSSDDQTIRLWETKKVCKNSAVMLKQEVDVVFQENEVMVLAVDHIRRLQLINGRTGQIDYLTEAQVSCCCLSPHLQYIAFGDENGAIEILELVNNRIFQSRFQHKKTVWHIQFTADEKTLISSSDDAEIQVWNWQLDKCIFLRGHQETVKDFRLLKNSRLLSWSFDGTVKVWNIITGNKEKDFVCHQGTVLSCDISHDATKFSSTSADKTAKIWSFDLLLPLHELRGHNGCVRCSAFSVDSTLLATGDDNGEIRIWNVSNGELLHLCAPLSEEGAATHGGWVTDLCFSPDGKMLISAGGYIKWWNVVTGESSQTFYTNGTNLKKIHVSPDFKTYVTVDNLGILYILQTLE
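System – cell-free apoptosome with Apaf-1, procaspase-3 and caspase-9 · Buffer or medium – pH 7.5 Hepes buffer with CHAPS, BSA, DTT · Also added – cytochrome c with DEVD-Rh110 · Times – 30 min compound preincubation, 50 min activation, room temperature · Technique – Rh110 fluorescence intensity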
PREPL inh = PREPL enzyme inhibitors, primary screen, biochemical, fluorescence polarization. Prolyl endopeptidase-like (Homo sapiens), Q4J6C6. recombinant PREPL, fluorescence polarization activity-based probe. inhibition, % at 5.96 µM. actives 0.68% (n = 320,000). AID 2751, 2010; in the data active means inhibition above about 43%
pPAFAH inh = pPAFAH enzyme inhibitors, primary screen, biochemical, fluorescence polarization, human; Platelet-activating factor acetylhydrolase (Homo sapiens), Q13093; recombinant pPAFAH, FP-rhodamine probe fluorescence polarization; inhibition, % at 3.39 µM; actives 1.5% (n = 330,000); AID 463082, 2010;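 active means inhibition above the mean inhibition across the screen plus 3 SD, cut at about 25% in these data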;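 further: inhibitors block binding of the rhodamine activity-based probe so polarization drops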
PAFAH1B2 inh = PAFAH1B2 enzyme inhibitors, primary screen, biochemical, fluorescence polarization, human; Platelet-activating factor acetylhydrolase IB subunit alpha2 (Homo sapiens), P68402; recombinant PAFAH1B2, FP-rhodamine activity probe; inhibition, % at 3.39 µM; actives 1.2% (n = 340,000); AID 492953, 2010;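 active means inhibition above the mean of all tested compounds plus 3 SD, cut at about 24% in these data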
PAFAH1B3 inh = PAFAH1B3 enzyme inhibitors, primary screen, biochemical, fluorescence polarization, human. recombinant PAFAH1B3, FP-rhodamine probe. inhibition, % at 3.39 µM. actives 0.28% (n = 340,000). AID 492972, 2010;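 active means inhibition above the screen-wide average of all tested compounds plus 3 SD, cut at about 25% in these data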
PAFAH2 FP inh = PAFAH2 enzyme inhibitors, primary screen, biochemical, fluorescence polarization, human; Platelet-activating factor acetylhydrolase 2, cytoplasmic (Homo sapiens), Q99487; AID 492956, 2010; inhibition, % at 3.39 µM; actives 0.99% (n = 340,000); recombinant PAFAH2, FP-rhodamine activity probe;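 active means inhibition above the mean over all tested compounds plus 3 SD, cut at about 30% in these data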;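 further: inhibitors block probe labeling of enzyme so polarization drops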
Of the large screens only hits and unclear results are named; the others gave an inactive call. Sampled rows, rich in hits. Any-hit rate of the full collection: about 3.5%.

O=C(Cc1cccc(NC(=O)C2CCN(C(=O)C3CCCC3)CC2)c1)Nc1cccc(C(=O)N2CCCCC2)c1	none (no result: Apaf-1 inh, PREPL inh, pPAFAH inh)
Cc1cc(Br)ccc1OCC(=O)NNC(=O)C(=O)Nc1ccccc1	PAFAH1B2 inh 27
Cc1ccc(S(=O)(=O)N2CCCCC2)cc1NC(=O)CNCc1ccco1	none
COc1ccc2cc(C(C)C(=O)N3CCC(C(N)=O)CC3)ccc2c1 (centres undefined)	none
O=S(=O)(c1ccc(NC(=S)N2CCN(c3ccc(O)cc3)CC2)cc1)N1CCOCC1	none (no result: PAFAH1B2 inh, PAFAH1B3 inh, PAFAH2 FP inh)
O=C1CN(C(=O)COC(=O)c2ccc([N+](=O)[O-])s2)c2ccccc2N1	PAFAH1B3 inh 46, PAFAH2 FP inh 32
O=c1oc(Nc2cccc(F)c2)nc2ccccc12	none
CCN(Cc1ccccc1)c1ccc(/C=N/NS(=O)(=O)c2cccc([N+](=O)[O-])c2)cc1	PAFAH1B2 inh 45
CCOC(=O)c1cc(-c2ccc(OC)cc2)nn1-c1ccc(C(=O)O)cc1	pPAFAH inh 31
N#CC(=C(c1ccccc1)c1ccccc1)c1ccccc1	PAFAH1B2 inh 24 (no result: Apaf-1 inh, PREPL inh, pPAFAH inh)
OCC1(CCOc2ccccc2)CCN(CCCn2cccn2)CC1	none
Cc1nn(-c2ccc(F)cc2)c2sc(C(=O)N3CCCCCC3)cc12	none
Cc1ccc(CNC(=O)CCSCc2cccc(F)c2)cc1	PAFAH1B2 inh 25
Clc1ccc(SCc2cc(-c3ccccc3)no2)cc1	PAFAH1B2 inh 42
CCC(C)CCCCCCCCCCC(=O)O (centres undefined)	PAFAH1B2 inh 48
Cc1ccc(CNS(=O)(=O)c2ccc3c(c2)NC(=O)C(C)S3)cc1 (centres undefined)	none
O=S(=O)(Nc1cccc2ncccc12)c1cccc(C(F)(F)F)c1	none
CCCc1cc(=O)n(-c2nc3ccccc3s2)[nH]1	none
O=[N+]([O-])c1cc(S(=O)(=O)Nc2ccccc2)ccc1N1CCN(c2ccc(O)cc2)CC1	pPAFAH inh 30
Cc1nc(N)nc(N)c1/C=C/C(C)(C)c1ccc(Cl)cc1	PAFAH1B2 inh 42 (no result: Apaf-1 inh, PREPL inh, pPAFAH inh)
CC(=O)c1cccc(CN2CCCC(C(=O)Nc3cccc(-n4cccn4)c3)C2)c1 (centres undefined)	none
C=CC[C@H](CC(=O)NCCO)C(=O)N[C@H](COC(=O)[C@@H](CC=C)Cc1ccc(F)cc1)c1ccccc1	PAFAH1B2 inh 25
O=C1NN(c2ccc(Cl)cc2)C(=O)/C1=C\c1ccc(-c2cccc(C(=O)O)c2)o1	PAFAH1B3 inh 27, PAFAH2 FP inh 36 (no result: Apaf-1 inh, PREPL inh, pPAFAH inh)
O=C(N/N=C/C=C/c1ccco1)/C(=C/c1ccccc1)NC(=O)c1ccccc1	pPAFAH inh 31
CCC(=O)Nc1ccccc1C(=O)N1CCOCC1	none
COc1ccc(S(=O)(=O)N2CCN(C(=O)C3CCCO3)CC2)cc1 (centres undefined)	none
CC(=O)NCCC(=O)Nc1ncc(S(=O)(=O)c2ccc([N+](=O)[O-])cc2)s1	PAFAH1B2 inh 26
O=C(O)c1ccc2c(c1)C(=O)/C(=C/c1ccccc1)C2=O	pPAFAH inh 27, PAFAH1B3 inh 39
Cc1cccnc1NC(=O)c1cccc(S(=O)(=O)N2CCCc3ccccc32)c1	PAFAH1B2 inh 29
Cc1ccc2nc(NS(=O)(=O)c3cn(C)nc3C)sc2c1	none
O=C(CSc1ccc(Cl)cc1)NNC(=O)c1cccnc1	PAFAH1B2 inh 28
CC1CCN(C(=O)COC(=O)c2ccc(=O)n(Cc3ccccc3)n2)CC1	none
CCC1(c2ccccc2)NC(=O)N(CC(=O)Nc2ccc(N3CCOCC3)cc2)C1=O (centres undefined)	none
COc1ccc(N2C(=O)[C@@H]3[C@H](C2=O)[C@H]2c4ccccc4C=CN2[C@@H]3C(=O)Nc2ccccc2)cc1	Apaf-1 inh 67.1
Cc1ccc(-c2nnc(OCC3CCCO3)c3ccccc23)cc1 (centres undefined)	none
O=C(COC(=O)c1ccccc1NC(=O)c1ccco1)Nc1ncc(Cl)cc1Cl	none
Cc1ccc(C(=O)/C=C/c2cc(Br)cc(Br)c2O)o1	pPAFAH inh 30.7, PAFAH2 FP inh 34.0
Cc1cccc(Oc2nc(CN3CCOCC3)nc3sc4c(c23)CCCC4)c1	pPAFAH inh 31
N/C(=N\OC(=O)C12CC3CC(CC(C3)C1)C2)c1ccccn1	PAFAH1B2 inh 24
O=C(/C(=N/N=C/c1ccc(O)c(O)c1)c1ccccc1)c1ccccc1	pPAFAH inh 30
CCOc1ccc(NC(=O)CN(C)C(=O)C2CC(=O)N(Cc3ccco3)C2)cc1OCC (centres undefined)	none
OC(c1ccc(Cl)cc1)c1nnc(-c2ccccc2)o1 (centres undefined)	PAFAH1B2 inh 24.5
COc1ccc(CCNC(=O)c2cc(=O)n(C)c(=O)n2C)cc1OC	none
NC(=O)NC(=O)COC(=O)c1cccc(S(=O)(=O)N2CCCCCC2)c1	PAFAH1B2 inh 27
CCc1ccc(-c2cn(C3CCCCC3)c(=S)[nH]2)cc1	pPAFAH inh 29.6
COc1ccc(CC(=O)OCC(=O)Nc2cc(S(=O)(=O)N3CCOCC3)ccc2N2CCCC2)cc1	none
COCC(=O)Nc1ncc(S(=O)(=O)c2ccc([N+](=O)[O-])cc2)s1	PAFAH1B2 inh 28
O=C(CNS(=O)(=O)c1ccccc1)NCc1cccnc1	none
COc1cc2nc(CN3C(=O)c4ccccc4C3=O)oc(=O)c2cc1OC	none
COc1ccccc1CNC(=O)COC(=O)c1ccc(C)c(S(=O)(=O)N2CCCCC2)c1	pPAFAH inh 27, PAFAH2 FP inh 42
O=C(CCOc1ccc(F)cc1)Nc1nccs1	none
COc1ccccc1NC(=O)c1cc2c(CO)cnc(C)c2oc1=Nc1cccc(C(N)=O)c1	pPAFAH inh 25
Cc1cccc[n+]1C1C(c2ccccc2)C(C#N)=C(C(=C=[N-])C#N)NC1(O)C1CC1 (centres undefined)	pPAFAH inh 29, PAFAH2 FP inh 30
COc1cc(/C=C2\C(=O)NN(c3ccccc3)C2=O)cc([N+](=O)[O-])c1O	none
Cc1cc2[nH]c(=O)c(=O)[nH]c2cc1S(=O)(=O)NC1CCC(C)CC1 (centres undefined)	PAFAH1B2 inh 26
N#CC1=C(S)N(c2ccc(F)cc2)C(c2cccs2)NC1=O (centres undefined)	none (no result: Apaf-1 inh, PREPL inh, pPAFAH inh)
CCOC(=O)c1c(C)[nH]c(C(=O)OCc2ccccc2F)c1C	pPAFAH inh 29.5
